{"source": "the RNAGym collection of RNA variant scans (doi:10.1126/science.aae0568)", "parents": {"B1": {"name": "tRNA (parent)", "chain": "GUUCCGUUGGCGUAAUGGUAACGCGUCUCCCUCCUAAGGAGAAGACUGCGGGUUCGAGUCCCGUACGGAACG"}}, "note": "This sample holds only a part of the variants without activity."}
{"variants_of": "B1", "assay": "yeast fitness relative to wild type (ratio to wild type); higher = fitter; tRNA-Arg(CCU), competitive growth, 37 C, YPD", "procedure,_shortened": "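Genotype frequency changes were the basis for Darwinian fitness relative to wild type. The frequencies came from 100-nucleotide paired-end sequencing of gene amplicons from the start population and each end population of pooled yeast strains with tRNA-Arg(CCU) gene variants at the native locus. Competition ran in YPD at 37°C for 24 hours in six replicates, genotypes needed ≥ 100 starting reads, and estimates < 0.5 were set to 0.5.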"}
{"variant": "C34U A45C C60A", "yeast fitness": "≤ 0.5"}
{"variant": "C34U A45C G52A A65G", "yeast fitness": 0.688}
{"variant": "C34U A45C G67U A69C A70C", "yeast fitness": "≤ 0.5"}
{"variant": "C34U A45U C66U", "yeast fitness": 0.57}
{"variant": "C34U A57C", "yeast fitness": 0.553}
{"variant": "C34U A57G C60A", "yeast fitness": "≤ 0.5"}
{"variant": "C34U A65C", "yeast fitness": 0.884}
{"variant": "C34U A65C G67C", "yeast fitness": "≤ 0.5"}
{"variant": "C34U A69U A70C", "yeast fitness": 0.541}
{"variant": "C34U C46A", "yeast fitness": 0.714}
{"variant": "C34U C46A C62U", "yeast fitness": 0.682}
{"variant": "C34U C46A G50C", "yeast fitness": "≤ 0.5"}
{"variant": "C34U C46G", "yeast fitness": 0.705}
{"variant": "C34U C46G A65U", "yeast fitness": 0.563}
{"variant": "C34U C46G A70U", "yeast fitness": 0.601}
{"variant": "C34U C49A", "yeast fitness": 0.585}
{"variant": "C34U C49A A69C", "yeast fitness": "≤ 0.5"}
{"variant": "C34U C49A G52A", "yeast fitness": 0.59}
{"variant": "C34U C49A G67A", "yeast fitness": "≤ 0.5"}
{"variant": "C34U C49U C55U", "yeast fitness": "≤ 0.5"}
{"variant": "C34U C49U C61A", "yeast fitness": "≤ 0.5"}
{"variant": "C34U C49U U53C", "yeast fitness": "≤ 0.5"}
{"variant": "C34U C55A A70U", "yeast fitness": 0.619}
{"variant": "C34U C55A C62U C66U", "yeast fitness": "≤ 0.5"}
{"variant": "C34U C55G G63A", "yeast fitness": "≤ 0.5"}
{"variant": "C34U C55U A65U", "yeast fitness": 0.607}
{"variant": "C34U C55U C60A", "yeast fitness": "≤ 0.5"}
{"variant": "C34U C55U C66U", "yeast fitness": 0.532}
{"variant": "C34U C55U G63C", "yeast fitness": "≤ 0.5"}
{"variant": "C34U C55U G67C", "yeast fitness": 0.558}
{"variant": "C34U C60G", "yeast fitness": 0.716}
{"variant": "C34U C60G A70C", "yeast fitness": "≤ 0.5"}
{"variant": "C34U C61G A70C", "yeast fitness": 0.528}
{"variant": "C34U C61G A70U", "yeast fitness": "≤ 0.5"}
{"variant": "C34U C61G C66U", "yeast fitness": 0.595}
{"variant": "C34U C62A C66U", "yeast fitness": "≤ 0.5"}
{"variant": "C34U C66U", "yeast fitness": 0.555}
{"variant": "C34U C66U A69U", "yeast fitness": "≤ 0.5"}
{"variant": "C34U G38A", "yeast fitness": 0.689}
{"variant": "C34U G38A C61G", "yeast fitness": "≤ 0.5"}
{"variant": "C34U G38A G44C", "yeast fitness": "≤ 0.5"}
{"variant": "C34U G38C C55A U64C", "yeast fitness": "≤ 0.5"}
{"variant": "C34U G39A C62U", "yeast fitness": 0.607}
{"variant": "C34U G39A U47C G56A", "yeast fitness": "≤ 0.5"}
{"variant": "C34U G39C C49G", "yeast fitness": "≤ 0.5"}
{"variant": "C34U G41A C49G", "yeast fitness": 0.535}
{"variant": "C34U G41A U47A G58C G63C G67A", "yeast fitness": "≤ 0.5"}
{"variant": "C34U G41C", "yeast fitness": 0.768}
{"variant": "C34U G44A C49A G56C C62A A65C", "yeast fitness": "≤ 0.5"}
{"variant": "C34U G44C A45C C66A", "yeast fitness": 0.591}
{"variant": "C34U G44C A45G U47G", "yeast fitness": "≤ 0.5"}
{"variant": "C34U G44C G56A", "yeast fitness": "≤ 0.5"}
{"variant": "C34U G44C U53C", "yeast fitness": "≤ 0.5"}
{"variant": "C34U G48C", "yeast fitness": 0.674}
{"variant": "C34U G48C C66U", "yeast fitness": 0.635}
{"variant": "C34U G50A", "yeast fitness": 0.67}
{"variant": "C34U G51A", "yeast fitness": 0.547}
{"variant": "C34U G52A", "yeast fitness": 0.618}
{"variant": "C34U G52A U54A C66U A69C", "yeast fitness": "≤ 0.5"}
{"variant": "C34U G56A G67A", "yeast fitness": "≤ 0.5"}
{"variant": "C34U G56C", "yeast fitness": 0.51}
{"variant": "C34U G58C A70C", "yeast fitness": "≤ 0.5"}
{"variant": "C34U G58C C60U C66G", "yeast fitness": "≤ 0.5"}
{"variant": "C34U G58C C61A A69U", "yeast fitness": "≤ 0.5"}
{"variant": "C34U G58C G63A A70C", "yeast fitness": "≤ 0.5"}
{"variant": "C34U G63C", "yeast fitness": "≤ 0.5"}
{"variant": "C34U G67A G68C", "yeast fitness": 0.653}
{"variant": "C34U G67C", "yeast fitness": 0.723}
{"variant": "C34U G68A", "yeast fitness": 0.774}
{"variant": "C34U G68U A69C", "yeast fitness": "≤ 0.5"}
{"variant": "C34U U35A", "yeast fitness": "≤ 0.5"}
{"variant": "C34U U35A A57C G58A A70U", "yeast fitness": 0.586}
{"variant": "C34U U35A C49G", "yeast fitness": 0.57}
{"variant": "C34U U35C A40G U47C", "yeast fitness": "≤ 0.5"}
{"variant": "C34U U35C A45G U54A", "yeast fitness": 0.704}
{"variant": "C34U U35C A69U", "yeast fitness": "≤ 0.5"}
{"variant": "C34U U35C A70C", "yeast fitness": "≤ 0.5"}
{"variant": "C34U U35G G38A C62U A65C", "yeast fitness": "≤ 0.5"}
{"variant": "C34U U47A", "yeast fitness": 0.621}
{"variant": "C34U U47A A70U", "yeast fitness": 0.534}
{"variant": "C34U U47A C66U", "yeast fitness": "≤ 0.5"}
{"variant": "C34U U47C", "yeast fitness": 0.67}
{"variant": "C34U U47C A69U", "yeast fitness": 0.506}
{"variant": "C34U U47G G58C", "yeast fitness": 0.518}
{"variant": "C34U U53A", "yeast fitness": "≤ 0.5"}
{"variant": "C34U U53C A69C", "yeast fitness": "≤ 0.5"}
{"variant": "C34U U53C C55U", "yeast fitness": "≤ 0.5"}
{"variant": "C34U U54C", "yeast fitness": 0.569}
{"variant": "C34U U54C A69U", "yeast fitness": "≤ 0.5"}
{"variant": "C34U U54C A70U", "yeast fitness": "≤ 0.5"}
{"variant": "C34U U54G", "yeast fitness": 0.612}
{"variant": "C34U U64A", "yeast fitness": 0.597}
{"variant": "U35A A36G", "yeast fitness": 0.65}
{"variant": "U35A A36G A40U A42U C55G", "yeast fitness": "≤ 0.5"}
{"variant": "U35A A36G G48A C49U", "yeast fitness": "≤ 0.5"}
{"variant": "U35A A36U A45C", "yeast fitness": 0.531}
{"variant": "U35A A36U A57G", "yeast fitness": "≤ 0.5"}
{"variant": "U35A A37G", "yeast fitness": "≤ 0.5"}
{"variant": "U35A A37G A40G A43U A45C", "yeast fitness": "≤ 0.5"}
{"variant": "U35A A40U A42U C55G", "yeast fitness": "≤ 0.5"}
{"variant": "U35A A40U G41C C49A", "yeast fitness": "≤ 0.5"}
{"variant": "U35A A42G", "yeast fitness": 0.681}
{"variant": "U35A A43C", "yeast fitness": 0.636}
{"variant": "U35A A43C C46U", "yeast fitness": "≤ 0.5"}
{"variant": "U35A A45G", "yeast fitness": 0.759}
{"variant": "U35A A57C", "yeast fitness": "≤ 0.5"}
{"variant": "U35A A57C U64A G68A", "yeast fitness": "≤ 0.5"}
{"variant": "U35A A57U A69U", "yeast fitness": "≤ 0.5"}
{"variant": "U35A A65C", "yeast fitness": 0.781}
{"variant": "U35A A65G C66U", "yeast fitness": 0.675}
{"variant": "U35A A65U", "yeast fitness": 0.757}
{"variant": "U35A A70C", "yeast fitness": 0.769}
{"variant": "U35A A70G", "yeast fitness": 0.588}
{"variant": "U35A A70U", "yeast fitness": 0.787}
{"variant": "U35A C46A C49G", "yeast fitness": "≤ 0.5"}
{"variant": "U35A C46A C49G G52A C60U A69G", "yeast fitness": "≤ 0.5"}
{"variant": "U35A C49G G58A C60A", "yeast fitness": "≤ 0.5"}
{"variant": "U35A C55A", "yeast fitness": "≤ 0.5"}
{"variant": "U35A C55A C66A", "yeast fitness": "≤ 0.5"}
{"variant": "U35A C55U", "yeast fitness": 0.564}
{"variant": "U35A C60A", "yeast fitness": 0.535}
{"variant": "U35A C60G C62G", "yeast fitness": "≤ 0.5"}
{"variant": "U35A C60G G67U", "yeast fitness": "≤ 0.5"}
{"variant": "U35A C60U", "yeast fitness": "≤ 0.5"}
{"variant": "U35A C61A A70U", "yeast fitness": "≤ 0.5"}
{"variant": "U35A C61U", "yeast fitness": 0.765}
{"variant": "U35A C62A", "yeast fitness": "≤ 0.5"}
{"variant": "U35A C62A C66G", "yeast fitness": 0.66}
{"variant": "U35A C66U A69U", "yeast fitness": "≤ 0.5"}
{"variant": "U35A G48A", "yeast fitness": 0.644}
{"variant": "U35A G50A A69U", "yeast fitness": 0.621}
{"variant": "U35A G51C A57U", "yeast fitness": 0.539}
{"variant": "U35A G52A U59C C66A G67A", "yeast fitness": "≤ 0.5"}
{"variant": "U35A G56A", "yeast fitness": 0.817}
{"variant": "U35A G63C", "yeast fitness": 0.56}
{"variant": "U35A G67A", "yeast fitness": 0.714}
{"variant": "U35A G67C", "yeast fitness": 0.657}
{"variant": "U35A G68U", "yeast fitness": 0.6}
{"variant": "U35A U47C", "yeast fitness": 0.589}
{"variant": "U35A U47C C49U C62A A69G", "yeast fitness": 0.718}
{"variant": "U35A U53C A57C", "yeast fitness": "≤ 0.5"}
{"variant": "U35A U54G", "yeast fitness": "≤ 0.5"}
{"variant": "U35A U59A", "yeast fitness": 0.591}
{"variant": "U35A U59G", "yeast fitness": 0.62}
{"variant": "U35C A36C A40U C61G", "yeast fitness": "≤ 0.5"}
{"variant": "U35C A36C A40U C61G A69C A70C", "yeast fitness": "≤ 0.5"}
{"variant": "U35C A36C A45C", "yeast fitness": 0.522}
{"variant": "U35C A36G A45C", "yeast fitness": 0.825}
{"variant": "U35C A36G G58A G67A", "yeast fitness": "≤ 0.5"}
{"variant": "U35C A36U", "yeast fitness": 0.603}
{"variant": "U35C A36U A40U C55U A57C", "yeast fitness": 0.865}
{"variant": "U35C A37C", "yeast fitness": 0.817}
{"variant": "U35C A37U A43C C46U C49U G68A", "yeast fitness": "≤ 0.5"}
{"variant": "U35C A40C C61G", "yeast fitness": "≤ 0.5"}
{"variant": "U35C A40U", "yeast fitness": 0.856}
{"variant": "U35C A42C A43G", "yeast fitness": 0.617}
{"variant": "U35C A42C A43G G48A", "yeast fitness": 0.576}
{"variant": "U35C A42C G52C", "yeast fitness": "≤ 0.5"}
{"variant": "U35C A42C G52C U53C G68U", "yeast fitness": "≤ 0.5"}
{"variant": "U35C A42G", "yeast fitness": 0.761}
{"variant": "U35C A42G C55A", "yeast fitness": "≤ 0.5"}
{"variant": "U35C A42U C62G", "yeast fitness": 0.546}
{"variant": "U35C A43G U54C", "yeast fitness": "≤ 0.5"}
{"variant": "U35C A45C C49A", "yeast fitness": "≤ 0.5"}
{"variant": "U35C A45G C49G G56A A65C", "yeast fitness": "≤ 0.5"}
{"variant": "U35C A45U G68A", "yeast fitness": 0.668}
{"variant": "U35C A57C", "yeast fitness": 0.609}
